The term pEC50 denotes −log10 of the EC50, conventionally taken in molar units.

Experimental findings from ChEMBL document CHEMBL3739286, “Betulinic acid derived hydroxamates and betulin derived carbamates are interesting scaffolds for the synthesis of novel cytotoxic compounds” (Eur J Med Chem, 2015) are described below.

pEC50: −log10 of the molar value.

For the first assay, the system named is A2780. As to the kind of experiment: Cytotoxicity against human A2780 cells after 96 hrs by SRB assay. It is filed as functional, cell-based. Conditions: Homo sapiens, A2780, 96 h; read-out: EC50. The method in brief:
(§1)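 Photometric sulforhodamine B read-out of antiproliferative effect after 96 h of continuous treatment; EC₅₀ values in µM, averaged from three independent experiments each run in triplicate; the assay cut-off is EC₅₀ > 30 µM. Human tumour lines are tested alongside nonmalignant mouse NIH 3T3 fibroblasts.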
With `C=C(C)[C@@H]1CC[C@]2(CO)CC[C@]3(C)[C@H](CC[C@@H]4[C@@]5(C)CC[C@H](OC(C)=O)C(C)(C)[C@@H]5CC[C@]43C)[C@@H]12`, the negative-log EC50 (pEC50) is 4.96.
On the same count and under the same terms, next, `C=C(C)[C@@H]1CC[C@]2(C(=O)O)CC[C@]3(C)[C@H](CC[C@@H]4[C@@]5(C)CC[C@H](OC(C)=O)C(C)(C)[C@@H]5CC[C@]43C)[C@@H]12`: 4.74; `C=C(C)[C@@H]1CC[C@]2(C(=O)NCc3ccccc3)CC[C@]3(C)[C@H](CC[C@@H]4[C@@]5(C)CC[C@H](O)C(C)(C)[C@@H]5CC[C@]43C)[C@@H]12`: 4.93; `C=C(C)[C@@H]1CC[C@]2(C(=O)NO)CC[C@]3(C)[C@H](CC[C@@H]4[C@@]5(C)CC[C@H](OC(C)=O)C(C)(C)[C@@H]5CC[C@]43C)[C@@H]12`: 5.89.
Still for that read-out and setting: for `C=C(C)[C@@H]1CC[C@]2(COC(=O)NCCCCCC)CC[C@]3(C)[C@H](CC[C@@H]4[C@@]5(C)CC[C@H](O)C(C)(C)[C@@H]5CC[C@]43C)[C@@H]12` the value was 5.11; for `C=C(C)[C@@H]1CC[C@]2(C(=O)NO)CC[C@]3(C)[C@H](CC[C@@H]4[C@@]5(C)CC[C@H](O)C(C)(C)[C@@H]5CC[C@]43C)[C@@H]12`, 5.43.

A further assay concerns A549. In words: Cytotoxicity against human A549 cells after 96 hrs by SRB assay. Conditions: Homo sapiens, A549, 96 h; read-out: EC50. In kind it is functional, cell-based. In short, it runs like this:
as §1
Consider `C=C(C)[C@@H]1CC[C@]2(CO)CC[C@]3(C)[C@H](CC[C@@H]4[C@@]5(C)CC[C@H](OC(C)=O)C(C)(C)[C@@H]5CC[C@]43C)[C@@H]12`, for which the pEC50 was 4.85.
On the same count and under the same terms, for `C=C(C)[C@@H]1CC[C@]2(C(=O)O)CC[C@]3(C)[C@H](CC[C@@H]4[C@@]5(C)CC[C@H](OC(C)=O)C(C)(C)[C@@H]5CC[C@]43C)[C@@H]12` the value was 5.21.
As to `C=C(C)[C@@H]1CC[C@]2(C(=O)NCc3ccccc3)CC[C@]3(C)[C@H](CC[C@@H]4[C@@]5(C)CC[C@H](O)C(C)(C)[C@@H]5CC[C@]43C)[C@@H]12`, the pEC50 was less than 4.52.
The same measure, in the same setting: next, `C=C(C)[C@@H]1CC[C@]2(C(=O)NO)CC[C@]3(C)[C@H](CC[C@@H]4[C@@]5(C)CC[C@H](OC(C)=O)C(C)(C)[C@@H]5CC[C@]43C)[C@@H]12`: 5.89; `C=C(C)[C@@H]1CC[C@]2(COC(=O)NCCCCCC)CC[C@]3(C)[C@H](CC[C@@H]4[C@@]5(C)CC[C@H](O)C(C)(C)[C@@H]5CC[C@]43C)[C@@H]12`: 4.90.
Still for that read-out and setting: next, `C=C(C)[C@@H]1CC[C@]2(C(=O)NO)CC[C@]3(C)[C@H](CC[C@@H]4[C@@]5(C)CC[C@H](O)C(C)(C)[C@@H]5CC[C@]43C)[C@@H]12`: 5.28.

Another assay has as its system HT-29. In words: Cytotoxicity against human HT-29 cells after 96 hrs by SRB assay. In kind it is functional, cell-based. The settings on record: HT-29, 96 h. The method in brief: as §1
Background: The SRB assay estimates cell density from bound dye.
Compound `C=C(C)[C@@H]1CC[C@]2(COC(=O)NCCCCCC)CC[C@]3(C)[C@H](CC[C@@H]4[C@@]5(C)CC[C@H](O)C(C)(C)[C@@H]5CC[C@]43C)[C@@H]12` had a pEC50 of less than 4.52.

Test system in the next assay: not listed separately
As to the kind of experiment: Cytotoxicity against human 518A2 cells after 96 hrs by SRB assay. The settings on record: Homo sapiens, 518A2, 96 h; read-out: EC50. It is filed as functional, cell-based. In short, it runs like this: as §1
With `C=C(C)[C@@H]1CC[C@]2(CO)CC[C@]3(C)[C@H](CC[C@@H]4[C@@]5(C)CC[C@H](OC(C)=O)C(C)(C)[C@@H]5CC[C@]43C)[C@@H]12`, the pEC50 is 4.82.
Same read-out and setting: next, `C=C(C)[C@@H]1CC[C@]2(C(=O)O)CC[C@]3(C)[C@H](CC[C@@H]4[C@@]5(C)CC[C@H](OC(C)=O)C(C)(C)[C@@H]5CC[C@]43C)[C@@H]12`: 5.35; `C=C(C)[C@@H]1CC[C@]2(C(=O)NCc3ccccc3)CC[C@]3(C)[C@H](CC[C@@H]4[C@@]5(C)CC[C@H](O)C(C)(C)[C@@H]5CC[C@]43C)[C@@H]12`: less than 4.52; `C=C(C)[C@@H]1CC[C@]2(C(=O)NO)CC[C@]3(C)[C@H](CC[C@@H]4[C@@]5(C)CC[C@H](OC(C)=O)C(C)(C)[C@@H]5CC[C@]43C)[C@@H]12`: 5.80.
With `C=C(C)[C@@H]1CC[C@]2(COC(=O)NCCCCCC)CC[C@]3(C)[C@H](CC[C@@H]4[C@@]5(C)CC[C@H](O)C(C)(C)[C@@H]5CC[C@]43C)[C@@H]12`, the negative-log EC50 (pEC50) is 5.26.
Same read-out and setting: for `C=C(C)[C@@H]1CC[C@]2(C(=O)NO)CC[C@]3(C)[C@H](CC[C@@H]4[C@@]5(C)CC[C@H](O)C(C)(C)[C@@H]5CC[C@]43C)[C@@H]12` the value was 5.62.

The test system of the next assay is HeLa. In words: Cytotoxicity against human HeLa cells after 96 hrs by SRB assay. It is filed as functional, cell-based.
Conditions: not given
In short, it runs like this:
as §1
Consider `C=C(C)[C@@H]1CC[C@]2(C(=O)NCc3ccccc3)CC[C@]3(C)[C@H](CC[C@@H]4[C@@]5(C)CC[C@H](O)C(C)(C)[C@@H]5CC[C@]43C)[C@@H]12`, for which the pEC50 was less than 4.52.
On the same count and under the same terms, next, `C=C(C)[C@@H]1CC[C@]2(COC(=O)NCCCCCC)CC[C@]3(C)[C@H](CC[C@@H]4[C@@]5(C)CC[C@H](O)C(C)(C)[C@@H]5CC[C@]43C)[C@@H]12`: 5.13.

Another assay relates to MCF7. As to the kind of experiment: Cytotoxicity against human MCF7 cells after 96 hrs by SRB assay. It is filed as functional, cell-based. The settings on record: Homo sapiens, MCF7, 96 h; read-out: EC50. In short, it runs like this:
as §1
As for `C=C(C)[C@@H]1CC[C@]2(CO)CC[C@]3(C)[C@H](CC[C@@H]4[C@@]5(C)CC[C@H](OC(C)=O)C(C)(C)[C@@H]5CC[C@]43C)[C@@H]12`, the pEC50 is 4.95.
The same measure, in the same setting: next, `C=C(C)[C@@H]1CC[C@]2(C(=O)O)CC[C@]3(C)[C@H](CC[C@@H]4[C@@]5(C)CC[C@H](OC(C)=O)C(C)(C)[C@@H]5CC[C@]43C)[C@@H]12`: 4.96; `C=C(C)[C@@H]1CC[C@]2(C(=O)NCc3ccccc3)CC[C@]3(C)[C@H](CC[C@@H]4[C@@]5(C)CC[C@H](O)C(C)(C)[C@@H]5CC[C@]43C)[C@@H]12`: 4.74.
Still for that read-out and setting: for `C=C(C)[C@@H]1CC[C@]2(C(=O)NO)CC[C@]3(C)[C@H](CC[C@@H]4[C@@]5(C)CC[C@H](OC(C)=O)C(C)(C)[C@@H]5CC[C@]43C)[C@@H]12` the value was 5.85; for `C=C(C)[C@@H]1CC[C@]2(COC(=O)NCCCCCC)CC[C@]3(C)[C@H](CC[C@@H]4[C@@]5(C)CC[C@H](O)C(C)(C)[C@@H]5CC[C@]43C)[C@@H]12`, less than 4.52.
In the case of `C=C(C)[C@@H]1CC[C@]2(C(=O)NO)CC[C@]3(C)[C@H](CC[C@@H]4[C@@]5(C)CC[C@H](O)C(C)(C)[C@@H]5CC[C@]43C)[C@@H]12`, the pEC50 is 5.41.

Test system in another assay: not listed separately
In words: Cytotoxicity against mouse NIH/3T3 cells after 96 hrs by SRB assay. It is filed as cell-based, NIH3T3. The settings on record: Mus musculus, NIH3T3, 96 h; read-out: EC50. In short, it runs like this:
as §1
In the case of `C=C(C)[C@@H]1CC[C@]2(CO)CC[C@]3(C)[C@H](CC[C@@H]4[C@@]5(C)CC[C@H](OC(C)=O)C(C)(C)[C@@H]5CC[C@]43C)[C@@H]12`, the negative logarithm of the EC50 (pEC50) is less than 4.52.
Still for that read-out and setting: next, `C=C(C)[C@@H]1CC[C@]2(C(=O)O)CC[C@]3(C)[C@H](CC[C@@H]4[C@@]5(C)CC[C@H](OC(C)=O)C(C)(C)[C@@H]5CC[C@]43C)[C@@H]12`: less than 4.52; `C=C(C)[C@@H]1CC[C@]2(C(=O)NCc3ccccc3)CC[C@]3(C)[C@H](CC[C@@H]4[C@@]5(C)CC[C@H](O)C(C)(C)[C@@H]5CC[C@]43C)[C@@H]12`: 4.95; `C=C(C)[C@@H]1CC[C@]2(C(=O)NO)CC[C@]3(C)[C@H](CC[C@@H]4[C@@]5(C)CC[C@H](OC(C)=O)C(C)(C)[C@@H]5CC[C@]43C)[C@@H]12`: 5.96.
The same measure, in the same setting: next, `C=C(C)[C@@H]1CC[C@]2(COC(=O)NCCCCCC)CC[C@]3(C)[C@H](CC[C@@H]4[C@@]5(C)CC[C@H](O)C(C)(C)[C@@H]5CC[C@]43C)[C@@H]12`: less than 4.52.
As for `C=C(C)[C@@H]1CC[C@]2(C(=O)NO)CC[C@]3(C)[C@H](CC[C@@H]4[C@@]5(C)CC[C@H](O)C(C)(C)[C@@H]5CC[C@]43C)[C@@H]12`, the pEC50 is 5.70.
